Test results published in ChEMBL document CHEMBL1150789, “Antiplasmodial activity of aryltetralone lignans from Holostylis reniformis” (Antimicrob Agents Chemother, 2007).
pIC50: −log10 of the molar value.

Legend:
Plasmodium falciparum = assay: Antiplasmodial activity growth inhibition of chloroquine-resistant Plasmodium falciparum BHz 26/86 after 72 hrs; type: functional, organism-based; conditions: BHz 26/86, 72 h
How it was run: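 Chloroquine-resistant Amazon isolate in continuous culture on human AB+ or A+ erythrocytes, RPMI 1640 + 10% human serum. Sorbitol-synchronized trophozoites at 1–2% parasitemia, 2.5% hematocrit. Compounds in 0.02% Tween 20, tested at 0.02 to 20 μM, 37°C. Growth inhibition versus drug-free control from blinded smear reading. IC50/IC90 by linear interpolation. Triplicate, three repeats.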

[1] = Toxicity against human HepG2A16 cells assessed as cell death at 450 ug/ml by MTT method; type: cell-based

SMILES | pIC50 (Plasmodium falciparum) | IC90 (Plasmodium falciparum) [nM] | Activity [1] [%]
COc1cc2c(cc1OC)[C@@H](c1ccc3c(c1)OCO3)[C@H](C)[C@H](C)C2=O | < 3.85 | > 140000 | 30
COc1cc2c(cc1OC)[C@@H](c1ccc3c(c1)OCO3)[C@@H](C)[C@H](C)C2=O | 6.59 | 3350 | 30
COc1ccc([C@@H]2c3cc(OC)c(OC)cc3C(=O)[C@@H](C)[C@@H]2C)cc1OC | 6.49 | 4600 | 30
COc1ccc([C@@H]2c3cc(OC)c(OC)cc3C(=O)[C@H](C)[C@H]2C)cc1OC | 6.70 | 3000 | 30
COc1ccc([C@@H]2c3cc(OC)c(OC)cc3C(=O)[C@@H](C)[C@H]2C)cc1OC | 6.20 | 2610 | 30
COc1ccc([C@@H]2c3cc4c(cc3C(=O)[C@@H](C)[C@H]2C)OCO4)cc1OC | 5.10 | 19700 | 30
CCN(CC)CCCC(C)Nc1ccnc2cc(Cl)ccc12 (centres undefined) [CHLOROQUINE] | – | 700 | –
